In ChEMBL document CHEMBL1138004, “Small molecule antagonists of the CCR2b receptor. Part 2: Discovery process and initial structure-activity relationships of diamine derivatives” (Bioorg Med Chem Lett, 2004):

What follows are compounds tested against T1, C-C chemokine receptor type 2 (Homo sapiens, UniProt P41597) (assay: Concentration required to inhibit [125I]MCP-1 binding to Chemokine receptor 2B). Conditions: not given; call rule not given here.
Procedure, shortened: (§1)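 Radioligand binding with THP-1 cells as the receptor source and human 125I-MCP-1 as the tracer. Inhibition of tracer binding by test compounds was measured.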
Target sequence in this assay (P41597 whole entry): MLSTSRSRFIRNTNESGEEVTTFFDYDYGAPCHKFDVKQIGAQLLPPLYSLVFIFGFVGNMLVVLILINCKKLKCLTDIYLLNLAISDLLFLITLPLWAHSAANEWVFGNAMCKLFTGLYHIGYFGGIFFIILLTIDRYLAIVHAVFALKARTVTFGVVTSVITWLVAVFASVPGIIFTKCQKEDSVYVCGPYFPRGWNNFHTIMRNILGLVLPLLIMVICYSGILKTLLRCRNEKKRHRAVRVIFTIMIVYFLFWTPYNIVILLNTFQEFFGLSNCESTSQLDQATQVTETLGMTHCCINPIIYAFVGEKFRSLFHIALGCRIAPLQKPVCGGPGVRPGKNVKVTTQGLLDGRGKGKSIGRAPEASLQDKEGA

| SMILES | IC50 |
| --- | --- |
| Cc1csc(C(=O)NNC(=O)CNC2CCN(Cc3ccc(Cl)cc3)C2)c1 (stereo not given) | 41 µM |
| O=C(CCNC(=O)c1ccccc1)NC1CCCN(Cc2ccc(Cl)cc2)C1 (stereo not given) | 74 µM |
| O=C(CNC(=O)c1ccccc1)NC1CCN(Cc2ccc(Cl)cc2)C1 (stereo not given) | 42 µM |
| O=C(CCNC(=O)c1ccccc1)NCC1CCCN1Cc1ccc(Cl)cc1 (stereo not given) | 40 µM |
| Cc1cccc(C(=O)NCC(=O)NC2CCN(Cc3ccc(Cl)cc3)C2)c1 (stereo not given) | 6.9 µM |
| O=C(CCCC(=O)c1ccccc1)NCC1CCN(Cc2ccc(Cl)cc2)CC1 | 50 µM |
| Cc1csc(C(=O)NNC(=O)CN2CCC(NCc3ccc(Cl)cc3)C2)c1 (stereo not given) | 7.8 µM |
| Cc1csc(C(=O)NNC(=O)CN2CCC(NCCC(c3ccccc3)c3ccccc3)C2)c1 (stereo not given) | 17 µM |
| Cc1cccc(C(=O)NCC(=O)NCC2CCCN2Cc2ccc(Cl)cc2)c1 (stereo not given) | 14 µM |
| O=C(CNC(=O)c1cccc(C(F)(F)F)c1)NC[C@H]1CCCN1Cc1ccc(Cl)cc1 | 0.57 µM |
| O=C(CNC(=O)c1cccc(C(F)(F)F)c1)NC1CCN(Cc2ccc(Cl)cc2)C1 (stereo not given) | 0.37 µM |
| O=C(CNC(=O)c1cccc(C(F)(F)F)c1)NC1CCCN(Cc2ccc(Cl)cc2)C1 (stereo not given) | 0.66 µM |
| O=C(CNC(=O)c1cccc(C(F)(F)F)c1)N[C@H]1CCN(Cc2ccc(Cl)cc2)C1 | 1.2 µM |
| O=C(CCCC(=O)c1ccccc1)NCC1CCCN1Cc1ccc(Cl)cc1 (stereo not given) | 19 µM |
| Cc1cccc(C(=O)NCC(=O)NC2CCCN(Cc3ccc(Cl)cc3)C2)c1 (stereo not given) | 17 µM |
| O=C(CNC(=O)c1cccc(C(F)(F)F)c1)NCC1CCN(Cc2ccc(Cl)cc2)CC1 | 0.7 µM |
| O=C(CNC(=O)c1cccc(C(F)(F)F)c1)NCC1CCCN1Cc1ccc(Cl)cc1 (stereo not given) | 2.3 µM |
| O=C(CNC(=O)c1cccc(C(F)(F)F)c1)NC[C@@H]1CCCN1Cc1ccc(Cl)cc1 | 3.1 µM |
| O=C(CCCC(=O)c1ccccc1)NC1CCCN(Cc2ccc(Cl)cc2)C1 (stereo not given) | 87 µM |
| O=C(CCNC(=O)c1ccccc1)NCC1CCN(Cc2ccc(Cl)cc2)CC1 | 64 µM |
| O=C(CNC(=O)c1ccccc1)NCC1CCCN1Cc1ccc(Cl)cc1 (stereo not given) | 66 µM |
| Cc1csc(C(=O)NNC(=O)CNC2CCN(CCC(c3ccccc3)c3ccccc3)C2)c1 (stereo not given) | 33 µM |
| O=C(CCNC(=O)c1ccccc1)NC1CCN(Cc2ccc(Cl)cc2)C1 (stereo not given) | 22 µM |
| Cc1csc(C(=O)NNC(=O)CN2CCCC2CNCCC(c2ccccc2)c2ccccc2)c1 (stereo not given) | 26 µM |
| O=C(CNC(=O)c1ccccc1)NCC1CCN(Cc2ccc(Cl)cc2)CC1 | 11 µM |
| O=C(CCCC(=O)c1ccccc1)NC1CCN(Cc2ccc(Cl)cc2)C1 (stereo not given) | 11 µM |
| Cc1cccc(C(=O)NCC(=O)NCC2CCN(Cc3ccc(Cl)cc3)CC2)c1 | 5.5 µM |
| O=C(CNC(=O)c1cccc(C(F)(F)F)c1)N[C@@H]1CCN(Cc2ccc(Cl)cc2)C1 | 0.18 µM |

These compounds were tested against T1, C-C chemokine receptor type 2 (assay: Inhibition of [125I]MCP-1 binding to Chemokine receptor 2B; not active). Conditions: not given.
Procedure, shortened: as §1
Target sequence in this assay (P41597 whole entry): as above

| SMILES | IC50 |
| --- | --- |
| O=C(CNC(=O)c1ccccc1)NC1CCCN(Cc2ccc(Cl)cc2)C1 (stereo not given) | Not Active |

What follows are compounds tested against T1, C-C chemokine receptor type 2. Conditions: 10 uM.
Target sequence in this assay (P41597 whole entry, looked up): as the sequence (P41597 whole entry) above

| SMILES | inhibition |
| --- | --- |
| O=C(CNC(=O)c1cccc(C(F)(F)F)c1)N[C@@H]1CCN(Cc2ccc(Cl)cc2)C1 | 49% |
